Assay results from ChEMBL document CHEMBL1122582, “Pyridonecarboxylic acids as antibacterial agents. 2. Synthesis and structure-activity relationships of 1,6,7-trisubstituted 1,4-dihydro-4-oxo-1,8-naphthyridine-3-carboxylic acids, including enoxacin, a new antibacterial agent” (J Med Chem, 1984).
Converted amounts (≈) assume the structure as drawn.

How the values were obtained:
Format in all cases: functional
Pseudomonas aeruginosa [1] = test: Antibacterial activity against Pseudomonas aeruginosa Tsuchijima
In short: (§1)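 Twofold agar dilution on Mueller-Hinton agar (pH 7.4). Inocula of approximately 10⁶ colony-forming units; growth read after 20-h incubation at 37 °C. MIC is given in micrograms per milliliter.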

Escherichia coli [2] = test: Antibacterial activity against Escherichia coli NIHJ JC-2; in short: as §1
Staphylococcus aureus [3] = test: Antibacterial activity against Staphylococcus aureus 209PJC-1; in short: as §1
Staphylococcus aureus [4] = test: Median effective dose against Staphylococcus aureus 50774 causing systemic infections
In short: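 Systemic infection given iv with S. aureus 50774 (5×10^8 cells) to male Std-ddY mice (20 ± 2 g), 10 or more per group. Oral dosing of compound suspended in 0.2% sodium carboxymethylcellulose at 0 and 6 h postinfection. ED50 in mg/kg from survival scored after 2 weeks.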

Escherichia coli [5] = test: Median effective dose against Escherichia coli P-5101 causing systemic infections.
In short: (§2)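 Male Std-ddY mice (20 ± 2 g), groups of 10 or more, infected ip with E. coli P-5101 (9×10^6 cells). Compounds were suspended in 0.2% sodium carboxymethylcellulose and dosed orally at 0 and 6 h postinfection. Survival was scored after 1 week and the ED50 derived in mg/kg.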

Pseudomonas aeruginosa [6] = test: Median effective dose against Pseudomonas aeruginosa 12 causing systemic infections
In short: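 Male Std-ddY mice (20 ± 2 g), groups of 10 or more, infected ip with P. aeruginosa 12 (4×10^3 cells). Compounds were suspended in 0.2% sodium carboxymethylcellulose and given orally at 0 and 6 h postinfection. Survival was scored after 1 week and the ED50 derived in mg/kg.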

Escherichia coli [7] = test: Median effective dose against Escherichia coli P-5101 causing systemic infections; in short: as §2

Compound | MIC (Pseudomonas aeruginosa [1]) [µg/mL] | MIC (Escherichia coli [2]) [µg/mL] | MIC (Staphylococcus aureus [3]) [µg/mL] | ED50 (Staphylococcus aureus [4]) [mg/kg] | ED50 (Escherichia coli [5]) [mg/kg] | ED50 (Pseudomonas aeruginosa [6]) [mg/kg] | ED50 (Escherichia coli [7]) [mg/kg]
CCCN1CCN(c2nc3c(cc2F)c(=O)c(C(=O)O)cn3CC)CC1 | 12.5 (≈ 34.5 µM) | 1.56 (≈ 4.3 µM) | 1.56 (≈ 4.3 µM) | – | – | – | –
CN1CCN(c2nc3c(cc2F)c(=O)c(C(=O)O)cn3CCF)CC1 | 1.56 (≈ 4.43 µM) | 0.2 (≈ 0.568 µM) | 0.78 (≈ 2.21 µM) | – | – | – | –
CCn1cc(C(=O)O)c(=O)c2cc(F)c(N3CCOCC3)nc21 | 6.25 (≈ 19.5 µM) | 3.13 (≈ 9.74 µM) | 1.56 (≈ 4.86 µM) | – | – | – | –
CCn1cc(C(=O)O)c(=O)c2cc(F)c(N3CCCCCCC3)nc21 | > 100 | 25 (≈ 72 µM) | 12.5 (≈ 36 µM) | – | – | – | –
CCn1cc(C(=O)O)c(=O)c2cc(F)c(N3CCCCC3)nc21 | 12.5 (≈ 39.1 µM) | 6.25 (≈ 19.6 µM) | 0.78 (≈ 2.44 µM) | – | – | – | –
CCn1cc(C(=O)O)c(=O)c2cc(F)c(NCCN)nc21 | 50 (≈ 170 µM) | 6.25 (≈ 21.2 µM) | 25 (≈ 85 µM) | – | – | – | –
CCn1cc(C(=O)O)c(=O)c2cc(N)c(N3CCN(C)CC3)nc21 | 12.5 (≈ 37.7 µM) | 1.56 (≈ 4.71 µM) | 25 (≈ 75.4 µM) | – | – | – | –
C=Cn1cc(C(=O)O)c(=O)c2cc(F)c(N3CCN(C)CC3)nc21 | 0.78 (≈ 2.35 µM) | 0.2 (≈ 0.602 µM) | 3.13 (≈ 9.42 µM) | 10.5 | 1.1 | 3.7 | –
CCn1cc(C(=O)O)c(=O)c2cnc(N3CCNCC3)nc21 [PIPEMIDIC ACID] | 6.25 (≈ 20.6 µM) | – | 6.25 (≈ 20.6 µM) | – | – | 70.8 | 12.8
CCN1CCN(c2nc3c(cc2F)c(=O)c(C(=O)O)cn3CC)CC1 | 3.13 (≈ 8.98 µM) | 0.78 (≈ 2.24 µM) | 0.78 (≈ 2.24 µM) | – | – | – | –
CCn1cc(C(=O)O)c(=O)c2cc(F)c(N3CCCNCC3)nc21 | 1.56 (≈ 4.67 µM) | 0.78 (≈ 2.33 µM) | 1.56 (≈ 4.67 µM) | – | – | – | –
CCCCN1CCN(c2nc3c(cc2F)c(=O)c(C(=O)O)cn3CC)CC1 | 25 (≈ 66.4 µM) | 3.13 (≈ 8.31 µM) | 3.13 (≈ 8.31 µM) | – | – | – | –
CCn1cc(C(=O)O)c(=O)c2cc(F)c(N3CCN(c4ccccc4)CC3)nc21 | > 100 | 12.5 (≈ 31.5 µM) | 6.25 (≈ 15.8 µM) | – | – | – | –
O=C(O)c1cn(CCF)c2nc(N3CCNCC3)c(F)cc2c1=O | 0.78 (≈ 2.31 µM) | 0.2 (≈ 0.591 µM) | 0.39 (≈ 1.15 µM) | – | – | – | –
CCn1cc(C(=O)O)c(=O)c2ccc(N3CCN(C)CC3)nc21 | 25 (≈ 79 µM) | 6.25 (≈ 19.8 µM) | 25 (≈ 79 µM) | – | – | – | –
CCn1cc(C(=O)O)c(=O)c2cc(N)c(N3CCNCC3)nc21 | 6.25 (≈ 19.7 µM) | 3.13 (≈ 9.86 µM) | > 100 | – | – | – | –
CCn1cc(C(=O)O)c(=O)c2cc(C#N)c(N3CCNCC3)nc21 | 6.25 (≈ 19.1 µM) | 1.56 (≈ 4.77 µM) | 6.25 (≈ 19.1 µM) | – | – | – | –
CCn1cc(C(=O)O)c(=O)c2cc(F)c(N3CCN(Cc4ccccc4)CC3)nc21 | 12.5 (≈ 30.5 µM) | 6.25 (≈ 15.2 µM) | 0.78 (≈ 1.9 µM) | – | – | – | –
CCn1cc(C(=O)O)c(=O)c2cc(F)c(N3CCNC(=O)C3)nc21 | 12.5 (≈ 37.4 µM) | 0.78 (≈ 2.33 µM) | 6.25 (≈ 18.7 µM) | – | – | – | –

Compound | MIC (Pseudomonas aeruginosa [1]) [µg/mL] | MIC (Escherichia coli [2]) [µg/mL] | MIC (Staphylococcus aureus [3]) [µg/mL] | ED50 (Staphylococcus aureus [4]) [mg/kg] | ED50 (Escherichia coli [5]) [mg/kg] | ED50 (Pseudomonas aeruginosa [6]) [mg/kg] | ED50 (Escherichia coli [7]) [mg/kg]
CCn1cc(C(=O)O)c(=O)c2ccc(N3CCCC3)nc21 | > 100 | 25 (≈ 87 µM) | 12.5 (≈ 43.5 µM) | – | – | – | –
CCn1cc(C(=O)O)c(=O)c2cc(F)c(N3CCN(C(C)=O)CC3)nc21 | 50 (≈ 138 µM) | 3.13 (≈ 8.64 µM) | 3.13 (≈ 8.64 µM) | – | – | – | –
CCn1cc(C(=O)O)c(=O)c2ccc(C)nc21 [NALIDIXIC ACID] | 50 (≈ 215 µM) | 1.56 (≈ 6.72 µM) | – | – | – | – | –
O=C(O)c1cn(C(F)F)c2nc(N3CCNCC3)c(F)cc2c1=O | 6.25 (≈ 18.3 µM) | 0.78 (≈ 2.28 µM) | 6.25 (≈ 18.3 µM) | – | – | – | –
CCn1cc(C(=O)O)c(=O)c2cc([N+](=O)[O-])c(N3CCNCC3)nc21 | 25 (≈ 72 µM) | 6.25 (≈ 18 µM) | 6.25 (≈ 18 µM) | – | – | – | –
CCn1cc(C(=O)O)c(=O)c2cc(C#N)c(N3CCN(C)CC3)nc21 | 12.5 (≈ 36.6 µM) | 1.56 (≈ 4.57 µM) | 12.5 (≈ 36.6 µM) | – | – | – | –
CCn1cc(C(=O)O)c(=O)c2cc(F)c(N)nc21 | 50 (≈ 199 µM) | 1.56 (≈ 6.21 µM) | > 100 | – | – | – | –
CCn1cc(C(=O)O)c(=O)c2cc([N+](=O)[O-])c(N3CCCC3)nc21 | > 100 | 100 (≈ 301 µM) | 25 (≈ 75.2 µM) | – | – | – | –
CCn1cc(C(=O)O)c(=O)c2cc(F)c(N3CCCC3)nc21 | 3.13 (≈ 10.3 µM) | 1.56 (≈ 5.11 µM) | 0.39 (≈ 1.28 µM) | – | – | – | –
CCn1cc(C(=O)O)c(=O)c2cc(Cl)c(N3CCCC3)nc21 | > 100 | > 100 | 12.5 (≈ 38.8 µM) | – | – | – | –
CCn1cc(C(=O)O)c(=O)c2cc(F)c(N3CCSCC3)nc21 | 12.5 (≈ 37.1 µM) | 3.13 (≈ 9.28 µM) | 1.56 (≈ 4.62 µM) | – | – | – | –
CCn1cc(C(=O)O)c(=O)c2cc([N+](=O)[O-])c(N3CCN(C)CC3)nc21 | 50 (≈ 138 µM) | 3.13 (≈ 8.66 µM) | 12.5 (≈ 34.6 µM) | – | – | – | –
CCn1cc(C(=O)O)c(=O)c2cc(F)c(N3CCCCCC3)nc21 | 50 (≈ 150 µM) | 6.25 (≈ 18.7 µM) | 3.13 (≈ 9.39 µM) | – | – | – | –
CCn1cc(C(=O)O)c(=O)c2cc(C#N)c(N3CCCC3)nc21 | 25 (≈ 80 µM) | 12.5 (≈ 40 µM) | 3.13 (≈ 10 µM) | – | – | – | –
CCn1cc(C(=O)O)c(=O)c2cc(N)c(N3CCCC3)nc21 | > 100 | > 100 | > 100 | – | – | – | –
CCn1cc(C(=O)O)c(=O)c2cc(F)c(N3CCN(C=O)CC3)nc21 | 12.5 (≈ 35.9 µM) | 1.56 (≈ 4.48 µM) | 3.13 (≈ 8.99 µM) | – | – | – | –
CCn1cc(C(=O)O)c(=O)c2cc(F)c(N3CCNCC3)nc21 [ENOXACIN] | 0.78 (≈ 2.44 µM) | 0.2 (≈ 0.624 µM) | 0.78 (≈ 2.44 µM) | – | – | – | –
CCC(C)N1CCN(c2nc3c(cc2F)c(=O)c(C(=O)O)cn3CC)CC1 (configuration not stated) | 25 (≈ 66.4 µM) | 3.13 (≈ 8.31 µM) | 1.56 (≈ 4.14 µM) | – | – | – | –
CCn1cc(C(=O)O)c(=O)c2cc(Cl)c(N3CCN(C)CC3)nc21 | 12.5 (≈ 35.6 µM) | 1.56 (≈ 4.45 µM) | 6.25 (≈ 17.8 µM) | – | – | – | –
